The source made the active and inactive calls. No cut-off for these calls is given here.
Experiments:
Type in all cases: protein assay
[1] = biological target: T1, Acetolactate synthase (Zea mays) (UniProt Q41768+Q41769); assay: Inhibition of in vitro ALS activity in first leaf of the plant grew out Zea mays (maize) seedlings measured at 520 OD/ mg of protein/hr at 800 ug/L at 37 degC
In short: (§1)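 Maize seedlings were treated in vivo, once the first leaf emerged, with herbicide in distilled water at 0, 100, 200, 400 and 800 μg L-1. Uppermost-expanded leaves were harvested 24 h later. ALS was extracted, precipitated with 50% (NH4)2SO4 at 4 °C, and assayed with 30 mM pyruvate, TPP and FAD at pH 7 for 1 h at 37 °C. Acetoin was read at A520 and normalised to Coomassie protein.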

[2] = biological target: T1, Acetolactate synthase (Zea mays); assay: Inhibition of in vitro ALS activity in first leaf of the plant grew out Zea mays (maize) seedlings measured at 520 OD/ mg of protein/hr at 400 ug/L at 37 degC; in short: as §1
[3] = biological target: T1, Acetolactate synthase (Zea mays); assay: Inhibition of in vitro ALS activity in first leaf of the plant grew out Zea mays (maize) seedlings measured at 520 OD/ mg of protein/hr at 200 ug/L at 37 degC; in short: as §1
[4] = biological target: T1, Acetolactate synthase (Zea mays); assay: Inhibition of in vitro ALS activity of Zea mays (maize) at 25 mg/L at 37 degC
In short: (§2)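 ALS came from uppermost-expanded leaves of 5-day maize seedlings, using a 50% (NH4)2SO4 pellet. Inhibitor was dried from acetone in the tubes at 0, 0.04, 0.2, 1, 5 and 25 mg L-1. The assay used 30 mM pyruvate, 1 mM MgCl2, 1 mM TPP, 20 μM FAD and 50 mM K-phosphate at pH 7, run for 1 h at 37 °C. It was stopped with H2SO4, decarboxylated for 15 min at 60 °C, developed with creatine/α-naphthol, and read at A520.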

[5] = biological target: T1, Acetolactate synthase (Zea mays); assay: Inhibition of in vitro ALS activity in first leaf of the plant grew out Zea mays (maize) seedlings measured at 520 OD/ mg of protein/hr at 100 ug/L at 37 degC; in short: as §1
[6] = biological target: T1, Acetolactate synthase (Zea mays); assay: Inhibition of in vitro ALS activity of Zea mays (maize) at 200 ug/L at 37 degC; in short: as §2

T1 sequence (Q41768 whole entry, looked up): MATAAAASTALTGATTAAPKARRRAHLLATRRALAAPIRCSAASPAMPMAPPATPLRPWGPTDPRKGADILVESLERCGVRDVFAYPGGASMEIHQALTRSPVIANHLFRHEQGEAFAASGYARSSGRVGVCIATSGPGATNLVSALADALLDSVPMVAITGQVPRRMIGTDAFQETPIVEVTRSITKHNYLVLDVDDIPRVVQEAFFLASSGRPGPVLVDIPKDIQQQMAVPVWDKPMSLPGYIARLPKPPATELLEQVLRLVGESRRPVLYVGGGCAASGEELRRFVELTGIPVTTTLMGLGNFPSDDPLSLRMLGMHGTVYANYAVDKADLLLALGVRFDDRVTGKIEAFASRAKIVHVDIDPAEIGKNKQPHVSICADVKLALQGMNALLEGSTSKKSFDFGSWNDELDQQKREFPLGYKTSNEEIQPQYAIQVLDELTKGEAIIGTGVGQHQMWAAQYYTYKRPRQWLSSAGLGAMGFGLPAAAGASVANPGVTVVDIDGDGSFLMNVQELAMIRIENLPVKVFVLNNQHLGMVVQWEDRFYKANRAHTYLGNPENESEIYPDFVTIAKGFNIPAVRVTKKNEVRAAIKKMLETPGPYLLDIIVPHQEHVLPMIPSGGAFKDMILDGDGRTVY
T1 sequence (Q41769 whole entry, looked up): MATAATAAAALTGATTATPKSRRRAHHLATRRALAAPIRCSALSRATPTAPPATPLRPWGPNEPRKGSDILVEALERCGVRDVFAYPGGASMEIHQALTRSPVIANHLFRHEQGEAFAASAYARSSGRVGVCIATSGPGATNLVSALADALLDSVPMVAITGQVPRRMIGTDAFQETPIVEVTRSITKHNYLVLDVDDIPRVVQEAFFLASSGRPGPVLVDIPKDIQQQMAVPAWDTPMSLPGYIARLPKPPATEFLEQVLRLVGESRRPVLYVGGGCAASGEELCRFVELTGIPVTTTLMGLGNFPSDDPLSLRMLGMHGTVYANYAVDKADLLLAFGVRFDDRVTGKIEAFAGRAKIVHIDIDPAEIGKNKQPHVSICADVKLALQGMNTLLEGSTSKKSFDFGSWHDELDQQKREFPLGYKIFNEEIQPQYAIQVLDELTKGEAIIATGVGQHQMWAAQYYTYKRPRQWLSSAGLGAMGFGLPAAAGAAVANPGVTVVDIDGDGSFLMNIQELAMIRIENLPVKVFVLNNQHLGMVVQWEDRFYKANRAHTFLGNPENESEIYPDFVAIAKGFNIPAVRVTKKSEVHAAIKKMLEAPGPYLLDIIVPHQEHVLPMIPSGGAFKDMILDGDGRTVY

Row | Compound | OD [1] [h⁻¹] | OD [2] [h⁻¹] | OD [3] [h⁻¹] | inhibition [4] | OD [5] [h⁻¹] | inhibition [6] [%]
1 | CCc1cnc(C2=N[C@@](C)(C(C)C)C(=O)N2)c(C(=O)O)c1 | 2.06 | 3.18 | 6.34 | Active | 7.96 | 3.8
2 | CCc1cnc(C2=NC(C)(C(C)C)C(=O)N2)c(C(=O)O)c1 (racemic) | 1.9 | 2.26 | 4.41 | Active | 7.6 | 19.8
3 | CCc1cnc(C2=N[C@](C)(C(C)C)C(=O)N2)c(C(=O)O)c1 | 0.97 | 1.56 | 3.39 | Active | 7.14 | 28.9

Reference: ChEMBL document CHEMBL3046895, “Molecular mechanism of enantioselective inhibition of acetolactate synthase by imazethapyr enantiomers” (J Agric Food Chem, 2010)
